Source: ChEMBL document CHEMBL4251640, “Antimalarial naphthoquinones. Synthesis via click chemistry, in vitro activity, docking to PfDHODH and SAR of lapachol-based compounds” (Eur J Med Chem, 2018)

Legend:
Plasmodium falciparum = assay: Antimalarial activity against chloroquine-resistant/mefloquine-sensitive Plasmodium falciparum W2 ring stage forms infected in human erythrocytes assessed as reduction in parasite growth after 48 hrs by parasite LDH release assay; type: functional, organism-based; conditions: W2, 48 h
Outline: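 Sorbitol-synchronized ring-stage parasites in human erythrocytes (culture kept at 37 °C, candle jar, RPMI with hypoxanthine, HEPES, 10% human plasma) plated at 2% parasitemia, 1% hematocrit with drugs diluted from DMSO stock. Incubated 48 h, frozen -20 °C 24 h, thawed. Lysate given Malstat plus NBT/PES for 1 h at 37 °C in the dark, A570 read. Triplicates. IC50 from sigmoidal dose-response fit versus drug-free controls.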

[1] = Selectivity index, CC50 for human HepG2 cells to IC50 for chloroquine-resistant/mefloquine-sensitive Plasmodium falciparum W2 ring stage forms; type: toxicity; conditions: read-out: Ratio CC50/IC50
Outline: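 HepG2 cytotoxicity: cells in RPMI 1640 with 5% FBS, trypsinized and plated. Compounds at 0.02% DMSO final, four serial-dilution concentrations, 24 h at 37 °C. MTT added for 90 min, formazan dissolved in DMSO, read at 570 nm. Duplicates. CC50 taken as the concentration killing 50% of cells. SI = CC50/IC50 against W2, with IC50 from the 48 h pLDH assay.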

[2] = Cytotoxicity against human HepG2 cells assessed as reduction in cell viability after 24 hrs by MTT assay; type: cell-based
Outline: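 HepG2 hepatoma cells kept at 37 °C, 5% CO2 in RPMI 1640 with 5% FBS, penicillin and streptomycin; trypsinized and plated in 96-well plates. Samples diluted in medium at 0.02% DMSO final, four serial concentrations; 24 h at 37 °C, then MTT (5 mg/ml in PBS) 90 min, formazan dissolved in DMSO, absorbance 570 nm. Duplicate; CC50 = concentration killing 50% of cells.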

CC(C)=CCC1=C(OCc2cn(-c3ccc(Cl)cc3)nn2)C(=O)c2ccccc2C1=O
IC50 (Plasmodium falciparum): 9.8 µM
selectivity ratio [1]: 118
CC50 at 24 h [2]: 1150 µM

C#CCOC1=C(CC=C(C)C)C(=O)c2ccccc2C1=O
IC50 (Plasmodium falciparum): 8.2 µM
selectivity ratio [1]: 113
CC50 at 24 h [2]: 924 µM

CC(C)=CCC1=C(OCc2cn(-c3ccc(S(N)(=O)=O)cc3)nn2)C(=O)c2ccccc2C1=O
IC50 (Plasmodium falciparum): > 105 µM
selectivity ratio [1]: < 4.6
CC50 at 24 h [2]: 483 µM

CC(C)=CCC1=C(OCc2cn(-c3ccc([N+](=O)[O-])cc3)nn2)C(=O)c2ccccc2C1=O
IC50 (Plasmodium falciparum): 11.7 µM
selectivity ratio [1]: 46.1
CC50 at 24 h [2]: 540 µM

CC(C)=CCC1=C(OCc2cn(C3CCN(C(=O)OC(C)(C)C)CC3)nn2)C(=O)c2ccccc2C1=O
IC50 (Plasmodium falciparum): 4 µM
selectivity ratio [1]: 34
CC50 at 24 h [2]: 136 µM

CC(C)=CCC1=C(OCc2cn(C3C[C@@H](CO)O[C@H]3n3cc(C)c(=O)[nH]c3=O)nn2)C(=O)c2ccccc2C1=O (stereo partly specified)
IC50 (Plasmodium falciparum): 13.6 µM
selectivity ratio [1]: 4.5
CC50 at 24 h [2]: 60.7 µM

O=C1C(O)=C([C@H]2CC[C@H](c3ccc(Cl)cc3)CC2)C(=O)c2ccccc21 [ATOVAQUONE]
IC50 (Plasmodium falciparum): 0.00122 µM
selectivity ratio [1]: > 328
CC50 at 24 h [2]: > 40 µM

CC(C)=CCC1=C(OCc2cn(-c3cccc(F)c3)nn2)C(=O)c2ccccc2C1=O
IC50 (Plasmodium falciparum): 8.4 µM
selectivity ratio [1]: 31.5
CC50 at 24 h [2]: 265 µM

CC(C)=CCC1=C(OCc2cn(-c3ccccc3)nn2)C(=O)c2ccccc2C1=O
IC50 (Plasmodium falciparum): 19.1 µM
selectivity ratio [1]: 5.2
CC50 at 24 h [2]: 100 µM

CC(C)=CCC1=C(OCc2cn(Cc3ccccn3)nn2)C(=O)c2ccccc2C1=O
IC50 (Plasmodium falciparum): 8.7 µM
selectivity ratio [1]: 75.6
CC50 at 24 h [2]: 658 µM

CC(C)=CCC1=C(OCc2cn(-c3ccccc3C)nn2)C(=O)c2ccccc2C1=O
IC50 (Plasmodium falciparum): 18.8 to 19.4 µM
selectivity ratio [1]: 13.6
CC50 at 24 h [2]: 256 µM

COc1ccc(-n2cc(COC3=C(CC=C(C)C)C(=O)c4ccccc4C3=O)nn2)cc1
IC50 (Plasmodium falciparum): 14.2 µM
selectivity ratio [1]: 14.1
CC50 at 24 h [2]: 200 µM

COc1ccc(-n2cc(COC3=C(CC=C(C)C)C(=O)c4ccccc4C3=O)nn2)c([N+](=O)[O-])c1
IC50 (Plasmodium falciparum): 8.2 µM
selectivity ratio [1]: 64.8
CC50 at 24 h [2]: 532 µM

CCN(CC)CCCC(C)Nc1ccnc2cc(Cl)ccc12 (stereo unspecified) [CHLOROQUINE]
CC50 at 24 h [2]: 393 µM

CC(C)=CCC1=C(OCc2cn(-c3ccc(C#N)cc3)nn2)C(=O)c2ccccc2C1=O
IC50 (Plasmodium falciparum): 8.4 µM
selectivity ratio [1]: 84.2
CC50 at 24 h [2]: 707 µM

CC(C)=CCC1=C(O)C(=O)c2ccccc2C1=O [LAPACHOL]
IC50 (Plasmodium falciparum): 124 µM
selectivity ratio [1]: > 33.4
CC50 at 24 h [2]: > 4130 µM

CC(C)=CCC1=C(OCc2cn(Cc3ccccc3)nn2)C(=O)c2ccccc2C1=O
IC50 (Plasmodium falciparum): 7.8 µM
selectivity ratio [1]: 53
CC50 at 24 h [2]: 414 µM

COc1cc([N+](=O)[O-])ccc1-n1cc(COC2=C(CC=C(C)C)C(=O)c3ccccc3C2=O)nn1
IC50 (Plasmodium falciparum): 4.1 µM
selectivity ratio [1]: 171
CC50 at 24 h [2]: 701 µM

CC(C)=CCC1=C(OCc2cn(C3CCNCC3)nn2)C(=O)c2ccccc2C1=O
IC50 (Plasmodium falciparum): 4.6 µM
selectivity ratio [1]: 124
CC50 at 24 h [2]: 570 µM

CC(C)=CCC1=C(OCc2cn(-c3ccnc4cc(Cl)ccc34)nn2)C(=O)c2ccccc2C1=O
IC50 (Plasmodium falciparum): 15.1 µM
selectivity ratio [1]: 129
CC50 at 24 h [2]: 1940 µM

CC(C)=CCC1=C(OCc2cn(-c3cccnc3)nn2)C(=O)c2ccccc2C1=O
IC50 (Plasmodium falciparum): 5.2 µM
selectivity ratio [1]: 198
CC50 at 24 h [2]: 1030 µM
